We go through 15 compounds from ChEMBL document CHEMBL4145466, “Design, synthesis, and biological evaluation of novel combretastatin A-4 thio derivatives as microtubule targeting agents” (Eur J Med Chem, 2018).

The nature of experiment [1]: Inhibition of porcine tubulin polymerization after 1 hr by spectrophotometric analysis. On the set-up: species or system Sus scrofa. A digest of the protocol: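 Polymerization was started by shifting from 4 °C to 37 °C, and absorbance was followed at 37 °C for 60 min. The vehicle served as control.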
The subject of a further experiment is SK-OV-3. In words: Cytotoxicity against human SKOV3 cells after 48 hrs by MTT assay. The experiment is classed as functional, cell-based. The conditions noted are these: SK-OV-3, 48 h. Put shortly: (§1)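 Cells in DMEM with 10% FBS were plated at 2 × 10^4 per well and left overnight, then treated for 48 h at 0.6–20 µM (six concentrations) from 10 mM DMSO stocks. MTT was added for 2 h, and formazan was dissolved in DMSO and read at 570 nm. Viability was expressed as % of control, with IC50 taken from dose-response curves. Results are mean ± SD of three independent experiments.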

The test system of a further experiment is A549. In words: Cytotoxicity against human A549 cells after 48 hrs by MTT assay. The experiment is classed as functional, cell-based. The conditions noted are these: A549, 48 h. In general terms: Formazan colour is commonly taken as a measure of viable cells.
The test system of another experiment is HaCaT. Briefly: Cytotoxicity against human HaCaT cells after 48 hrs by MTT assay. The experiment is classed as cell-based. Put shortly:
as §1

In another experiment the test system is A-431. Briefly: Cytotoxicity against human A431 cells after 48 hrs by MTT assay. The experiment is classed as functional, cell-based. The conditions noted are these: A-431, 48 h. Put shortly: as §1
In a further experiment the test system is MDA-MB-231. In words: Cytotoxicity against human MDA-MB-231 cells after 48 hrs by MTT assay. The experiment is classed as functional, cell-based. To be noted: MDA-MB-231, 48 h. A digest of the protocol: as §1
In another experiment the test system is MCF7. In words: Cytotoxicity against human MCF7 cells after 48 hrs by MTT assay. Format: functional, cell-based. The conditions noted are these: MCF7, 48 h. A digest of the protocol:
as §1

Another experiment has as its system HeLa. Briefly: Cytotoxicity against human HeLa cells after 48 hrs by MTT assay. The experiment is classed as functional, cell-based. Put shortly:
as §1

The nature of experiment [2]: Cytotoxicity against human CCD39Lu cells after 48 hrs by MTT assay. Format: cell-based. Put shortly: as §1

On to `COc1ccc(-c2c(-c3cc(OC)c(SC)c(OC)c3)ncn2C)cc1O`, for which the IC50 (commonly the concentration at which inhibition is half-maximal) in experiment [1] was 6.67 µM; in the experiment on SK-OV-3 it was 1.72 µM; in the experiment with A549, > 20 µM; with HaCaT it was 0.5 µM; in the experiment with A-431, 0.43 µM; in the experiment on MDA-MB-231 it was 0.39 µM. In addition, the results for the concentration for half-maximal inhibition (IC50) (in the experiment on MCF7; in the experiment with HeLa; in [2]) were 1.63 µM, 0.39 µM and > 20 µM, respectively.
On to `COc1cc(/C=C\c2cccc(OC)c2SC)cc(OC)c1OC`, for which the IC50 in experiment [1] is > 10 µM; in the experiment with SK-OV-3 it was 14.5 µM; with A549, > 20 µM; in the experiment with HaCaT it was 9.56 µM; in the experiment on A-431, 3.61 µM; in the experiment with MDA-MB-231 it was 11.7 µM. Moreover, the half-maximal inhibitory concentration (IC50) is 0.65 µM in the experiment with MCF7, 6.18 µM with HeLa and > 20 µM in experiment [2].
With `COc1ccc(-c2c(-c3cc(Br)c(OC)c(OC)c3)ncn2C)cc1SC`, the IC50 is > 10 µM in [1]; > 20 µM in the experiment with SK-OV-3; > 20 µM in the experiment on A549; > 20 µM with HaCaT; > 20 µM in the experiment on A-431; > 20 µM with MDA-MB-231. Further, the concentration for half-maximal inhibition (IC50) is 5.24 µM in the experiment on MCF7, > 20 µM in the experiment with HeLa and > 20 µM in experiment [2].
For `COc1cc(-c2ocnc2-c2cc(OC)c(OC)c(OC)c2)ccc1SC`, the 50% inhibitory concentration (IC50) was 1.62 µM in experiment [1]; 1.48 µM with SK-OV-3; > 20 µM in the experiment on A549; 0.43 µM in the experiment with HaCaT; 0.43 µM with A-431; 0.85 µM in the experiment on MDA-MB-231. Also, the IC50 with MCF7 was 0.6 µM; in the experiment with HeLa it was 0.645 µM; in experiment [2] it was > 20 µM.
As to `COc1ccc(-c2ocnc2-c2cc(Br)c(OC)c(OC)c2)cc1OC`, the IC50 stood at 4.8 µM in experiment [1]; 0.26 µM in the experiment on SK-OV-3; 0.5 µM with A549; 10.1 µM in the experiment with HaCaT; 12.3 µM in the experiment on A-431; 7.83 µM in the experiment with MDA-MB-231. Also, the IC50 in the experiment with MCF7 is 6.1 µM; in the experiment with HeLa, 0.07 µM; in [2], > 20 µM.
Consider `COc1cc(-c2ncoc2-c2cc(Br)c(SC)c(OC)c2)cc(OC)c1OC`, for which the concentration for half-maximal inhibition (IC50) was > 10 µM in [1]; > 20 µM in the experiment on SK-OV-3; > 20 µM in the experiment with A549; 16.7 µM in the experiment on HaCaT; > 20 µM in the experiment on A-431; 17.9 µM with MDA-MB-231. The half-inhibitory concentration (IC50) in the experiment with MCF7 is 1.42 µM; in the experiment on HeLa, > 20 µM; in [2], > 20 µM.
With `COc1cc(/C(=C\c2ccccc2SC)C(=O)O)cc(OC)c1OC`, the 50% inhibitory concentration (IC50) in experiment [1] is > 10 µM; with SK-OV-3 it was > 20 µM; in the experiment with A549 it was > 20 µM; with HaCaT, > 20 µM; with A-431, > 20 µM; in the experiment with MDA-MB-231, > 20 µM. In addition, the half-maximal inhibitory concentration (IC50) in the experiment on MCF7 is 1.84 µM; with HeLa, > 20 µM; in experiment [2], > 20 µM.
Consider `COc1cc(-c2ncn(C)c2-c2cc(Br)c(SC)c(OC)c2)cc(OC)c1OC`, for which the 50% inhibitory concentration (IC50) in experiment [1] is > 10 µM; with SK-OV-3, > 20 µM; in the experiment on A549, > 20 µM; in the experiment with HaCaT, > 20 µM; in the experiment on A-431, 16.6 µM; in the experiment on MDA-MB-231 it was > 20 µM. Further, the 50% inhibitory concentration (IC50) with MCF7 worked out at 2.51 µM; in the experiment on HeLa it was 8.18 µM; in [2], 6.13 µM.
For `COc1cc(-c2ncn(C)c2-c2ccccc2SC)cc(OC)c1OC`, the IC50 in experiment [1] is > 10 µM; with SK-OV-3, > 20 µM; in the experiment on A549, > 20 µM; with HaCaT, > 20 µM; in the experiment with A-431, > 20 µM; in the experiment on MDA-MB-231, > 20 µM. Moreover, the IC50 with MCF7 is 2.29 µM; in the experiment on HeLa it was > 20 µM; in experiment [2], > 20 µM.
Turning to `COc1cc(/C(=C\c2cccc(OC)c2SC)C(=O)O)cc(OC)c1OC`, the IC50 is > 10 µM in experiment [1]; > 20 µM with SK-OV-3; > 20 µM with A549; > 20 µM in the experiment with HaCaT; > 20 µM in the experiment with A-431; > 20 µM with MDA-MB-231. In addition, the concentration for half-maximal inhibition (IC50) in the experiment with MCF7 is 0.95 µM; in the experiment with HeLa, > 20 µM; in experiment [2] it was > 20 µM.
With `COc1cc(/C=C\c2ccccc2SC)cc(OC)c1OC`, the IC50 is > 10 µM in [1]; 14.1 µM in the experiment on SK-OV-3; > 20 µM with A549; 12.8 µM in the experiment on HaCaT; 8.22 µM in the experiment on A-431; 14.2 µM in the experiment on MDA-MB-231. Further, the IC50 is 2.35 µM with MCF7, 11.7 µM in the experiment with HeLa and > 20 µM in experiment [2].
For `COc1cc(-c2c(-c3cc(Br)c(OC)c(OC)c3)ncn2C)ccc1SC`, the half-maximal inhibitory concentration (IC50) is > 10 µM in experiment [1]; > 20 µM with SK-OV-3; > 20 µM in the experiment with A549; > 20 µM in the experiment with HaCaT; 13.6 µM in the experiment on A-431; 15.5 µM with MDA-MB-231. The IC50 is 2.2 µM with MCF7, > 20 µM in the experiment with HeLa and 19.3 µM in experiment [2].
In the case of `COc1ccc(-c2ocnc2-c2cc(OC)c(OC)c(OC)c2)cc1S`, the half-maximal inhibitory concentration (IC50) was 2.97 µM in experiment [1]; 3.18 µM in the experiment with SK-OV-3; > 20 µM in the experiment with A549; 1.28 µM in the experiment with HaCaT; 1.22 µM in the experiment with A-431; 2.87 µM with MDA-MB-231. For the same compound, the IC50 in the experiment on MCF7 is 2.11 µM; with HeLa it was 4.44 µM; in experiment [2], > 20 µM.
With `COc1cc(-c2ocnc2-c2cc(Br)c(OC)c(OC)c2)ccc1SC`, the IC50 in experiment [1] is 1.54 µM; in the experiment on SK-OV-3, 1.03 µM; in the experiment with A549, > 20 µM; in the experiment with HaCaT it was 0.26 µM; with A-431, 0.41 µM; in the experiment with MDA-MB-231, 0.76 µM. The half-inhibitory concentration (IC50) was 2.48 µM in the experiment with MCF7, 0.44 µM with HeLa and > 20 µM in experiment [2].
In the case of `COc1cc(-c2ncoc2-c2ccccc2SC)cc(OC)c1OC`, the concentration for half-maximal inhibition (IC50) in experiment [1] was 0.86 µM; with SK-OV-3 it was > 20 µM; in the experiment with A549, > 20 µM; in the experiment on HaCaT, > 20 µM; in the experiment on A-431, > 20 µM; in the experiment on MDA-MB-231 it was > 20 µM. The IC50 with MCF7 was 1.43 µM; with HeLa, 7.33 µM; in [2], > 20 µM.
